Source: PubChem
A selection: hits, their analogues and other compounds. The true share with any hit is near 4.2%.
KCNQ1 pot: potentiators or activators of KCNQ1 channel, primary screen, cell-based, thallium flux, high-throughput | Potassium voltage-gated channel subfamily KQT member 1 (Homo sapiens), P51787 | B-score at 10 µM | hit rate 0.35% among 310,000 | CHO-K1 KCNQ1, thallium flux FluxOR fluorescence; stronger effect = higher value;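 active means fluorescence ratio B-score, a plate-corrected score, at least three library SD, with initial intensity B-score within 5 SD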
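assay system = KCNQ1-transfected CHO-K1 cells | medium = assay buffer with matched DMSO | probe or stimulus = depolarizing K+/Tl+ stimulus, K2SO4 and Tl2SO4 each 12.5 mM in 5x stock | dosing = single dose | incubation = dye 90 min, compound 20 min, room temperature | detection = kinetic FluxOR fluorescence, 10 s baseline plus 110 s post-stimulus | evaluation = ratio B score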
KCNQ1 block: inhibitors of human KCNQ1 channel, primary screen, cell-based, thallium flux, high-throughput | Potassium voltage-gated channel subfamily KQT member 1 (Homo sapiens), P51787 | CHO-K1 KCNQ1, FluxOR thallium flux fluorescence; stronger effect = higher value | B-score at 10 µM | hit rate 1.3% among 310,000;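 active means compounds whose thallium flux B-score, printed positive for inhibition, exceeds three library SD while starting fluorescence stays within three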;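 further: channel opened by potassium depolarization with thallium stimulus after 20 min compound exposure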
Mot1-301 SUMO: yeast Mot1-301 growth rescue at high temperature, primary screen, SUMOylation pathway inhibitor project, S. cerevisiae, ATP luminescence, 38.5C. S. cerevisiae Mot1-301 growth rescue; percent above DMSO median, 100 means doubled. growth rescue, % at 18.8 µM. hit rate 1% among 320,000;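 active means every valid replicate shows activation above 250% relative to neutral control wells; inactive means the rest, any valid replicate at or below 250%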;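 further: OY570 slx delta 5 strain wells were the positive control but not used for scaling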
hERG protect: hERG rescue from dofetilide block, primary screen, cell-based, CHO-hERG, FluxOR thallium flux, dofetilide IC70; AID 1511, 2009; dofetilide IC70 present; hit rate 0.51% among 310,000; Voltage-gated inwardly rectifying potassium channel KCNH2 (Homo sapiens), Q12809; activation (rescue from dofetilide block), less the hit threshold, % at 10 µM;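 active means activation above the mean of controls blocked by dofetilide plus 5 SD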;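 further: thallium influx through hERG after potassium depolarization seen as dye fluorescence rise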
KCC2 mod: KCC2 cotransporter modulators, thallium flux, primary screen, cell-based, HEK293 KCC2, FluoZin-2 fluorescence, MLSMR. KCC2 cells, thallium flux FluoZin-2 fluorescence. B-score of Tl+ flux slope (higher = more flux/activation; lower = inhibition) at 10 µM. hit rate 2.2% among 190,000. AID 1456, 2008;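 active means thallium flux slope and its plate-corrected score both differing from the plate sample mean at a set confidence after two filtering rounds, in either direction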;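 further: slope of fluorescence scaled to starting intensity during 10 to 20 s after thallium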
Target sequence (Q9H2X9 whole entry, looked up): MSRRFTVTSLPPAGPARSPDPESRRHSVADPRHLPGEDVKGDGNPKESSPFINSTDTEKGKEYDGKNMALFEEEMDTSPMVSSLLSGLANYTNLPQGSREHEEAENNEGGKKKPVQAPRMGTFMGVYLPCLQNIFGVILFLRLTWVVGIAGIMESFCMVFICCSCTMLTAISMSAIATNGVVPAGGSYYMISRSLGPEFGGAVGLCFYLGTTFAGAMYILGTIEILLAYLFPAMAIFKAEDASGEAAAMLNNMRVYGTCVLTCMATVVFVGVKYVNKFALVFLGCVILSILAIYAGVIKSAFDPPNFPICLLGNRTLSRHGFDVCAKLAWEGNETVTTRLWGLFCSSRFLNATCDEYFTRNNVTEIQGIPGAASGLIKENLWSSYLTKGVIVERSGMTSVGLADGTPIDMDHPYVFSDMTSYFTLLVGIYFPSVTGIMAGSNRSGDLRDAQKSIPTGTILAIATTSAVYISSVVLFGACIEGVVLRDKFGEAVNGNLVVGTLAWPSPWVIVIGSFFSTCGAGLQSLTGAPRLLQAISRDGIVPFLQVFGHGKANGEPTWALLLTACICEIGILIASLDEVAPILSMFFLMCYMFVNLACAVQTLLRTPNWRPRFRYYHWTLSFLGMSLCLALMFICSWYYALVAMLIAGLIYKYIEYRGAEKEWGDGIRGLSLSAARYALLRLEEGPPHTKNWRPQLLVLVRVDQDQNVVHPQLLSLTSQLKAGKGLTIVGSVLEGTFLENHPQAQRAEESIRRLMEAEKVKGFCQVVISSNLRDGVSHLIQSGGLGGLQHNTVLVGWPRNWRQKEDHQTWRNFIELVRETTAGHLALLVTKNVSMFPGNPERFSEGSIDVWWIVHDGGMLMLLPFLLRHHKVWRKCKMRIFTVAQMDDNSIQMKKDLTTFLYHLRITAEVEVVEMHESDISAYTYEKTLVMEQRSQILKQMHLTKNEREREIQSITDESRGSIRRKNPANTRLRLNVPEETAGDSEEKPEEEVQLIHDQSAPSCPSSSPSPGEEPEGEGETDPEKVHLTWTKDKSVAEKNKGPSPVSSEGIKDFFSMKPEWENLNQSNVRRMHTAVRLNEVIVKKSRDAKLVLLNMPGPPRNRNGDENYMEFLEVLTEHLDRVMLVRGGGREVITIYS
AI-2 QS mod: Vibrio harveyi AI-2 quorum sensing modulators, primary screen, JMH597 strain, luminescence/OD600 ratio; Vibrio harveyi JMH597 AI-2 luminescence/OD600 ratio, 9 h; stronger effect = lower value; strain lacks LuxN and CqsS sensors; 0 = neutral-control median; activity change, % at 7.5 µM; hit rate 0.4% among 300,000; AID 2094, 2009; in the data active means activity change below about -75%, passing the limit was not always enough;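 further: luminescence divided by OD600 gain over 9 h not by final OD600 alone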
Numbers without * were called inactive.

`CCOc1ccc(C(=O)NCC(C)NC(=O)c2ccc(OCC)cc2)cc1` (stereo not drawn) gave KCNQ1 pot inactive, KCNQ1 block 14*, Mot1-301 SUMO 170, hERG protect -4 and AI-2 QS mod 13.
`CC(NC(=S)NC(=O)c1ccccc1Br)c1ccccc1` (stereo not drawn) gave KCNQ1 pot 8*, KCNQ1 block inactive, Mot1-301 SUMO 0, hERG protect 0 and AI-2 QS mod 23.
`CCOC(=O)c1cccc(NC(=O)Cn2cc3c(n2)CCC(C)C3)c1` (stereo not drawn) gave KCNQ1 pot inactive, KCNQ1 block inactive, Mot1-301 SUMO 55, hERG protect -3, KCC2 mod -2.2 and AI-2 QS mod -77*.
`COc1ccc(NC(=O)Nc2nc(C)cc(C)n2)c(OC)c1` gave KCNQ1 pot inactive, KCNQ1 block inactive, Mot1-301 SUMO 6, hERG protect -7, KCC2 mod -0.16 and AI-2 QS mod 17.
`COc1ccc(CCN2CC(C(=O)N(C)Cc3c(C)n[nH]c3C)CCC2=O)cc1` (stereo not drawn) gave KCNQ1 pot inactive, KCNQ1 block inactive, hERG protect -8 and AI-2 QS mod 25.
COC(=O)C1=C(COc2ccc(F)cc2)NC(=O)NC1c1ccc(C)cc1C (stereo not drawn) was read as KCNQ1 pot inactive, KCNQ1 block inactive, Mot1-301 SUMO 8, hERG protect 7.4* and AI-2 QS mod 10.
For Cc1[nH]n(-c2ccc(F)cc2)c(=O)c1/C=N/c1sc2c(c1C#N)CCCC2 the results were KCNQ1 pot 34*, KCNQ1 block inactive, Mot1-301 SUMO -2, hERG protect 20* and AI-2 QS mod 5.
Screening Cc1ccc(S(=O)(=O)NC(C(=O)Oc2ccc3ccc(=O)oc3c2)c2ccccc2)cc1 (stereo not drawn) returned KCNQ1 pot inactive, KCNQ1 block inactive, Mot1-301 SUMO 7, hERG protect -14, KCC2 mod -0.69 and AI-2 QS mod 30.
Screening COc1ccc(C2CC(=O)N3CN(Cc4ccco4)CSC3=C2C#N)cc1 (stereo not drawn) returned KCNQ1 pot inactive, KCNQ1 block inactive, Mot1-301 SUMO -3, hERG protect -4, KCC2 mod -0.76 and AI-2 QS mod 19.
Screening c1ccc(OCCSc2nnnn2-c2ccccc2)cc1 returned KCNQ1 pot inactive, KCNQ1 block inactive, Mot1-301 SUMO -8, hERG protect -3, KCC2 mod -3.8* and AI-2 QS mod 6.
For Cc1cc(C)n(-c2ccc(C(=O)Nc3cccc([N+](=O)[O-])c3)cc2)n1 the results were KCNQ1 pot inactive, KCNQ1 block 9*, Mot1-301 SUMO 9, hERG protect -12, KCC2 mod -0.63 and AI-2 QS mod 31.
CN(C)Cc1c(-c2ccc(Cl)cc2)nc2ccc(Cl)cn12 was read as KCNQ1 pot inactive, KCNQ1 block inactive, Mot1-301 SUMO -3, hERG protect -9, KCC2 mod -0.55 and AI-2 QS mod 20.
Screening O=C(CNC(=S)NC(=O)c1cccs1)c1ccccc1 returned KCNQ1 pot inactive, KCNQ1 block inactive, Mot1-301 SUMO 4, hERG protect -8, KCC2 mod 11* and AI-2 QS mod 1.
`O=C(Nc1ccc(Cl)cc1)N(CCCN1CCOCC1)Cc1cccs1` gave KCNQ1 pot inactive, KCNQ1 block inactive, Mot1-301 SUMO 16, hERG protect -16, KCC2 mod 1 and AI-2 QS mod 9.
Screening O=C1C2CC=CCC2C(=O)N1c1ccc(Cc2ccncc2)cc1 (stereo not drawn) returned KCNQ1 pot inactive, KCNQ1 block inactive, Mot1-301 SUMO 9, hERG protect 5.0*, KCC2 mod -0.77 and AI-2 QS mod 1.
CC(C)C(=O)NNC(=O)c1cc2sccc2s1 was read as KCNQ1 pot inactive, KCNQ1 block inactive, Mot1-301 SUMO -20, hERG protect -11, KCC2 mod 0.95 and AI-2 QS mod 16.
`COc1cccc(C(=O)NNC(=O)C(=O)Nc2cccc(Cl)c2C)c1` gave KCNQ1 pot 36*, KCNQ1 block inactive, Mot1-301 SUMO 17, hERG protect 23* and AI-2 QS mod 20.
Screening O=C(Nc1ccc(Cl)cc1)NC1CCCC1Cc1ccco1 (stereo not drawn) returned KCNQ1 pot inactive, KCNQ1 block inactive, Mot1-301 SUMO 5, hERG protect -17, KCC2 mod -2 and AI-2 QS mod -10.
`CC(CNC(=O)COc1ccccc1)OC(=O)Nc1ccc(Cl)c(Cl)c1` (stereo not drawn) gave KCNQ1 pot 9*, KCNQ1 block inactive, Mot1-301 SUMO 5, hERG protect -23, KCC2 mod 0.012 and AI-2 QS mod 32.
Screening CC(C)NC(=O)C(c1ccc(F)cc1)N(C(=O)CCC(=O)Nc1ccccn1)c1cccc(F)c1 (stereo not drawn) returned KCNQ1 pot inactive, KCNQ1 block inactive, Mot1-301 SUMO 69, hERG protect -5 and AI-2 QS mod 24.
Screening Cc1ccccc1C(=O)Nc1ccnn1C1CCN(C(=O)c2cnsn2)CC1 returned KCNQ1 pot inactive, KCNQ1 block inactive, Mot1-301 SUMO -7, hERG protect -5 and AI-2 QS mod 14.
For O=C(N/N=C/c1sc(N2CCOCC2)nc1-c1ccccc1)c1ccccc1O the results were KCNQ1 pot inactive, KCNQ1 block 9*, Mot1-301 SUMO 12, hERG protect -13, KCC2 mod 0.85 and AI-2 QS mod 30.
Screening O=C(NCCCl)C1Cc2c(ccc3ccccc23)O1 (stereo not drawn) returned KCNQ1 pot inactive, KCNQ1 block inactive, Mot1-301 SUMO active, hERG protect -6, KCC2 mod -0.35 and AI-2 QS mod -7.
CCCCOC(=O)Nc1ccc(OC)cc1S(=O)(=O)N1CCOCC1 was read as KCNQ1 pot inactive, KCNQ1 block inactive, Mot1-301 SUMO 6, hERG protect -2, KCC2 mod -3.3* and AI-2 QS mod 12.
Screening Cc1cccc[n+]1CC(=O)Nc1ccccc1 returned KCNQ1 pot inactive, KCNQ1 block inactive, Mot1-301 SUMO -20, hERG protect -4 and AI-2 QS mod -5.
For CCOC(=O)C1=C(C)N2C(=C(C#N)[C@@H]1c1ccc(C(=O)OC)cc1)SC[C@@]2(O)C(C)(C)C the results were KCNQ1 pot inactive, KCNQ1 block 6*, hERG protect -20, KCC2 mod -0.4 and AI-2 QS mod -9.
`CCOC(=O)c1cc(NC(=O)c2ccccc2)c(=O)n2c1oc1ccccc12` gave KCNQ1 pot inactive, KCNQ1 block inactive, hERG protect -3, KCC2 mod 0.087 and AI-2 QS mod 4.
